The nature of series [1]: folding enthalpy; higher = less favourable; fluorescence melt of hairpins on a sequencing array, two-state fit. Conditions: sodium 0.088 M. A digest of the protocol: (§1)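 To match UV melts, fitted temperatures were raised by 9.35 °C. These fits were bootstrapped two-state models that gave melting temperature and folding enthalpy, combined by inverse variance over four replicates. The input was normalised Cy3 fluorescence of library hairpins with annealed Cy3 and quencher oligos on a sequenced MiSeq flow cell, imaged in 50 mM Na-HEPES pH 8.0, 25 mM NaCl in 2.5 °C steps up to 60 °C.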

Series [2] can be described thus: melting temperature; fluorescence melt of hairpins on a sequencing array, two-state fit, raised by 9.35 °C to match UV melts. The note with it: sodium 0.088 M. A digest of the protocol: as §1

With GACCGGGGAAACCTGGTC ((((.((....)).)))), the folding enthalpy in series [1] was -39.3 kcal/mol. Besides, the Tm in series [2] was found to be 55.4 °C.

For the sequence GACCGTGGAAACACGATC ((.((((....)))).)), the folding enthalpy in series [1] was -19.1 kcal/mol. Besides, the Tm in series [2] stood at 43.1 °C.

With GACCGTGGAAACGCGGTC (((((.(....).))))), the folding enthalpy in series [1] is -40 kcal/mol. For the same sequence, the Tm in series [2] was 58.6 °C.

As for GACCTAGCGAAAGCTGTC (((..(((....)))))), in series [1], the folding enthalpy is -11.6 kcal/mol. Besides, the Tm in series [2] was 33 °C.

For the sequence GACCTCCGAAAGGACGTC (((.(((....))).))), the folding enthalpy in series [1] was -27.3 kcal/mol. For the same sequence, in series [2], the Tm was 42 °C.

Consider GACCTCGCGAAAGCGGTC (((..(((....)))))), for which the folding enthalpy in series [1] was -12.3 kcal/mol. In addition, in series [2], the Tm turned out to be 42.3 °C.

In the case of GACCTGGAAACAGGTC ((((((....)))))), in series [1], the folding enthalpy was -40.6 kcal/mol. Besides, the Tm in series [2] was 61.4 °C.

With GACCTGGGAAACCAGACC (..((((....))))..), the folding enthalpy in series [1] is -10.3 kcal/mol. Further, the Tm in series [2] came out at 24.6 °C.

Turning to GACCTGGGAAACCAGGCC (.(((((....))))).), the folding enthalpy in series [1] is -12.7 kcal/mol. Moreover, in series [2], the Tm came out at 46.4 °C.

As to GACCTTGGAAACAAGGCC (.(((((....))))).), the folding enthalpy in series [1] was -17.2 kcal/mol. For the same sequence, the Tm in series [2] is 45.2 °C.

For the sequence GACGAACCGAAAGGTGTC (((..(((....)))))), the folding enthalpy in series [1] was -16.4 kcal/mol. For the same sequence, the Tm in series [2] came out at 43.1 °C.

As for GACGACGAAAGTCATGTC ((((((....)))..))), the folding enthalpy in series [1] is -15.2 kcal/mol. Besides, in series [2], the Tm turned out to be 40.3 °C.

GACGACGAAAGTCCAGTC ((((((....)))..))): the folding enthalpy in series [1] was -21.5 kcal/mol. In addition, the Tm in series [2] was found to be 36.2 °C.

For GACGACGAAAGTCCCGTC ((((((....)))..))), the folding enthalpy in series [1] was -16.6 kcal/mol. Further, the Tm in series [2] is 34.3 °C.

For the sequence GACGACGAAAGTCGCGTC ((((((....)))..))), the folding enthalpy in series [1] is -10.6 kcal/mol. For the same sequence, the Tm in series [2] came out at 49.9 °C.

As to GACGACGAAAGTCTCGTC ((((((....)))..))), the folding enthalpy in series [1] is -17.1 kcal/mol. In series [2], the Tm is 46.9 °C.

Turning to GACGACGAAAGTCTGGTC ((((((....)))..))), the folding enthalpy in series [1] was -21.8 kcal/mol. For the same sequence, the Tm in series [2] worked out at 41.2 °C.

Consider GACGACGGAAACGTTGTC (((.(((....))).))), for which the folding enthalpy in series [1] is -43.1 kcal/mol. The Tm in series [2] stood at 55 °C.

On to GACGAGGGAAACCTCATC ((.((((....)))).)), for which, in series [1], the folding enthalpy is -20.3 kcal/mol. Moreover, in series [2], the Tm was 31.2 °C.

Turning to GACGATGAAAATCGTC ((((((....)))))), the folding enthalpy in series [1] is -31.1 kcal/mol. Further, in series [2], the Tm was 61.1 °C.

For the sequence GACGATGGAAACACCATC ((.(.((....)).).)), in series [1], the folding enthalpy is -17 kcal/mol. Also, in series [2], the Tm came out at 28.4 °C.

As to GACGATGGAAACATCATC ((.((((....)))).)), in series [1], the folding enthalpy is -18.4 kcal/mol. Besides, the Tm in series [2] came to 33.4 °C.

With GACGCACCGAAAGGTGTC (((..(((....)))))), in series [1], the folding enthalpy is -8.75 kcal/mol. Moreover, the Tm in series [2] is 32.1 °C.

With GACGCAGCGAAAGCTGTC (((..(((....)))))), the folding enthalpy in series [1] was -7.32 kcal/mol. For the same sequence, the Tm in series [2] is 33.5 °C.

For the sequence GACGCCGAAAGGCGCGTC ((((((....)))..))), in series [1], the folding enthalpy was -9.77 kcal/mol. In addition, in series [2], the Tm is 49.6 °C.

Consider GACGCCGAAAGGCGTGTC ((((((....)))..))), for which the folding enthalpy in series [1] is -8.76 kcal/mol. Also, the Tm in series [2] amounted to 66.9 °C.

GACGCCGAAAGGCTGGTC ((((((....)))..))): the folding enthalpy in series [1] is -16.1 kcal/mol. Moreover, the Tm in series [2] was determined as 48 °C.

For GACGCGACGAAAGTCGTC (((..(((....)))))), the folding enthalpy in series [1] is -8.11 kcal/mol. Further, the Tm in series [2] was 35.5 °C.

With GACGCTGGAAACAACGTC ((((.((....)).)))), in series [1], the folding enthalpy was -39.4 kcal/mol. Moreover, in series [2], the Tm amounted to 45.5 °C.

Consider GACGCTGGAAACAGTGTC (((.(((....))).))), for which the folding enthalpy in series [1] is -42 kcal/mol. For the same sequence, in series [2], the Tm turned out to be 53.5 °C.

For the sequence GACGGACGAAAGTCAGTC (((.(((....))).))), in series [1], the folding enthalpy was -37.5 kcal/mol. Moreover, the Tm in series [2] turned out to be 59.5 °C.

GACGGAGGAAACCCCGTC (((((.(....).))))): in series [1], the folding enthalpy was -37.5 kcal/mol. In series [2], the Tm was 51.3 °C.

On to GACGGAGGAAACTCCATC ((.((((....)))).)), for which the folding enthalpy in series [1] is -16.8 kcal/mol. Besides, the Tm in series [2] came out at 33.6 °C.

Take GACGGAGGAAACTCTGTC (((.(((....))).))): the folding enthalpy in series [1] was -39.4 kcal/mol. The Tm in series [2] was determined as 48 °C.

For the sequence GACGGCGAAAGCCGTGTC ((((((....)))..))), the folding enthalpy in series [1] is -9.28 kcal/mol. The Tm in series [2] is 63.9 °C.

Consider GACGGGGGAAACCCCATC ((.((((....)))).)), for which, in series [1], the folding enthalpy was -14.7 kcal/mol. Further, the Tm in series [2] was 37 °C.

With GACGGTACGAAAGTAGTC (((..(((....)))))), the folding enthalpy in series [1] is -16 kcal/mol. In addition, in series [2], the Tm worked out at 34.5 °C.

With GACGGTGGAAACACCACC (..((((....))))..), the folding enthalpy in series [1] is -11.1 kcal/mol. Besides, in series [2], the Tm is 35.2 °C.

Turning to GACGGTGGAAACACCGCC (.(((((....))))).), in series [1], the folding enthalpy was -12.7 kcal/mol. Also, in series [2], the Tm is 50.4 °C.

As to GACGGTGGAAACGCTGTC (((.(.(....).).))), the folding enthalpy in series [1] is -22.2 kcal/mol. For the same sequence, the Tm in series [2] was found to be 40.9 °C.

GACGTACCGAAAGGTGTC (((..(((....)))))): the folding enthalpy in series [1] was -22.4 kcal/mol. Further, the Tm in series [2] turned out to be 41.9 °C.

Take GACGTACGAAAGTAGTC (((.(((....)))))): the folding enthalpy in series [1] was -34 kcal/mol. In addition, in series [2], the Tm amounted to 52.8 °C.

Consider GACGTAGCGAAAGCTGTC (((..(((....)))))), for which the folding enthalpy in series [1] was -17.7 kcal/mol. For the same sequence, in series [2], the Tm turned out to be 47.1 °C.

For GACGTCGGAAACGGTGTC (((..((....))..))), the folding enthalpy in series [1] was -25.7 kcal/mol. The Tm in series [2] was found to be 43 °C.

Regarding GACGTGACGAAAGTCGTC (((..(((....)))))), in series [1], the folding enthalpy is -14.2 kcal/mol. Also, the Tm in series [2] amounted to 49.4 °C.

Turning to GACGTGGGAAACCGTGTC (((..((....))..))), the folding enthalpy in series [1] was -16.8 kcal/mol. In series [2], the Tm worked out at 36.6 °C.

GACGTTGCGAAAGCAGTC (((..(((....)))))): in series [1], the folding enthalpy was -16.5 kcal/mol. Also, the Tm in series [2] amounted to 49.9 °C.

Turning to GACTAACCGAAAGGTGTC (((..(((....)))))), in series [1], the folding enthalpy was -18.3 kcal/mol. Besides, in series [2], the Tm stood at 41.4 °C.

Turning to GACTAACGAAAGTTGTC (((.(((....)))))), the folding enthalpy in series [1] is -24.1 kcal/mol. The Tm in series [2] is 42.4 °C.

Consider GACTACGAAAGTACTGTC ((((((....)))..))), for which, in series [1], the folding enthalpy was -18.5 kcal/mol. For the same sequence, the Tm in series [2] is 29.9 °C.

In the case of GACTACGAAAGTATGTC ((((((....))).))), the folding enthalpy in series [1] was -26.2 kcal/mol. In series [2], the Tm came to 44.7 °C.

For the sequence GACTACGGAAACGTGGTC (((.(((....))).))), the folding enthalpy in series [1] was -42.8 kcal/mol. Moreover, the Tm in series [2] was 52 °C.

Turning to GACTAGCCGAAAGGCGTC (((..(((....)))))), the folding enthalpy in series [1] was -9.39 kcal/mol. For the same sequence, in series [2], the Tm amounted to 40.5 °C.

Turning to GACTAGCGAAAGCTGGTC (((.(((....))).))), in series [1], the folding enthalpy was -34.1 kcal/mol. The Tm in series [2] stood at 61 °C.
